Bioassay records deposited in PubChem BioAssay by The Scripps Research Institute Molecular Screening Center.
Rows were chosen to be rich in hits. Some 4.5% of all compounds tested hit in one or more screens of this group.
CHO parental Ca = ATP-evoked calcium signal inhibitors, parental CHO, primary screen, counter-screen for OX1R antagonist project, cell-based, fluorescence, Fluo-8 calcium dye. parental CHO-K1, ATP-induced calcium, Fluo-8 fluorescence. inhibition, % at 5.6 µM. 330,000 tested, 0.63% active. AID 463079, 2010;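 active = inhibition above that plate's mean sample inhibition plus 3 SD, cut at about 26% in these data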;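 note: 0% = ATP-challenged DMSO wells and 100% = DMSO wells without ATP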
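Test system: parental CHO cells; detection: calcium-sensitive Fluo-8 fluorescence; evaluation: percent inhibition of calcium signal; also added: ATP as calcium-mobilizing challenge; repeats: one well per compound; control set: ATP-challenged DMSO wells low, unchallenged DMSO wells high; compound: single nominal dose of 5.6 µM per compound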
TAAR1 antag = human TAAR1 antagonists, primary screen, Fluo-8 calcium fluorescence, CHO RD-HGA16 cells; Trace amine-associated receptor 1 (Homo sapiens), Q96RJ0; antagonist; inhibition, % at 3 µM; 360,000 tested, 1.5% active;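 active = inhibition above a per-plate cutoff, the mean inhibition of test compounds on that plate plus 3 SD, cut at about 49% in these data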;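 note: 0% = DMSO plus EC80 beta-PEA response and 100% = DMSO alone without agonist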
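Assay system: CHO-derived RD-HGA16 cells stably expressing human TAAR1 plus Gα16. Timing: 140 s kinetic read after compound, 140 s after agonist. Technique: kinetic Fluo-8 calcium fluorescence measurement. Measure: % inhibition of agonist calcium response.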
TAAR1 ag = human TAAR1 agonists, primary screen, Fluo-8 calcium fluorescence, CHO RD-HGA16 cells | activation, % at 3 µM | Trace amine-associated receptor 1 (Homo sapiens), Q96RJ0 | 360,000 tested, 0.99% active | vehicle wells 0%, saturating PEA agonist 100%;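 active = activation above the mean activation of all test compounds in the run plus 3 SD, cut at about 38% in these data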
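Test system: RD-HGA16 (CHO) cells co-expressing Gα16 and hTAAR1; dosing: one-point dosing at 3 µM (nominal); timing: 17-24 h seeding, 75 min 37 °C dye, 30 min RT; signal: kinetic Fluo-8 calcium fluorescence; read-out basis: % activation relative to PEA EC100 response; controls: DMSO and PEA EC100; replicates: n 1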
GPR7 antag = GPR7 receptor antagonists, primary screen, cell-based, fluorescence, single concentration; Neuropeptides B/W receptor type 1 (Homo sapiens), P48145; GPR7-expressing cells, fluorescence antagonist assay; inhibition, % at 4.4 µM; 290,000 tested, 1.1% active; AID 1861, 2009; in the data active = inhibition above about 16%, passing the limit was not always enough;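 note: cells stimulated with the agonist NPW; 0% = agonist with vehicle and 100% = vehicle without agonist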
OX1R antag-1 = antagonists of human orexin 1 receptor (OX1R); OX1R-expressing cells, FRET antagonist read-out; inhibition, % at 6.6 µM; 330,000 tested, 1.8% active; AID 485270, 2010; in the data active = inhibition mostly above about 38%, no sharp cut-off; inactive = mostly below about 40%;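 note: 0% = agonist challenge alone and 100% = reference antagonist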
Target sequence (O43613 whole entry, looked up): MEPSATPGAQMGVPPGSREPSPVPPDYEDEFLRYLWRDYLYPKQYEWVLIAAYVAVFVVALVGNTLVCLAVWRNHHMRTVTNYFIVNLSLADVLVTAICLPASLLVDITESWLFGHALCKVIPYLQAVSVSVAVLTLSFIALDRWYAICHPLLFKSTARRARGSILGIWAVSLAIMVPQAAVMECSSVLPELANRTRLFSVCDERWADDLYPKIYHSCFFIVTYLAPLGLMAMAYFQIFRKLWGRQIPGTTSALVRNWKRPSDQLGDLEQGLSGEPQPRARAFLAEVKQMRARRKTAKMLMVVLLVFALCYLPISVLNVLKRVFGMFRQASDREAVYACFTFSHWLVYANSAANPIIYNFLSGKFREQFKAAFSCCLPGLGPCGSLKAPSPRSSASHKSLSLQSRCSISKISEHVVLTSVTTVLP
OX1R antag-2 = OX1R (HCRTR1) antagonists, primary screen, fluorescence, CHO/OX1R cells, Fluo-8 calcium, orexin A. inhibition, % at 5 µM. Fluo-8 calcium fluorescence. 330,000 tested, 0.43% active. Orexin/Hypocretin receptor type 1 (Homo sapiens), O43613. AID 434989, 2010;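 active = inhibition above its plate's threshold, mean inhibition of all tested compounds on the plate plus 3 SD, cut at about 37% in these data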;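 note: 0% = orexin A challenge wells and 100% = SB-334867-A antagonist wells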
nonsel antag count = nonselective antagonists in TAAR1 counter-screen cells, counter-screen for hTAAR1 antagonist project, cell-based, fluorescence, calcium; shares compounds with TAAR1 antag; counterscreen cell line, antagonist mode; inhibition, % at 3 µM; 2,400 tested, 77% active; in the data active = inhibition above about 22%;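 note: CHO-Ga16 host cells stimulated with ATP at an EC80 level; 0% = agonist EC80 plus vehicle and 100% = vehicle without agonist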
TAAR1 ant conf = human TAAR1 antagonists, retest of hits, confirmation, cell-based, fluorescence; inhibition, % at 3 µM; 2,400 tested, 40% active; shares compounds with TAAR1 antag; AID 651785, 2012; TAAR1-expressing cells, fluorescence antagonist read-out; in the data active = inhibition above about 49%;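 note: CHO-Ga16 host cells challenged with agonist PEA near its EC80; 0% = agonist at EC80 plus vehicle and 100% = vehicle with no agonist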
Ga16 nonsel ag = calcium activation in Ga16-expressing cells, counter-screen for TAAR1 antagonist project, cell-based, fluorescence | agonist counterscreen | 2,400 tested, 18% active | activation, % at 3 µM | AID 651953, 2012 | shares compounds with TAAR1 antag; in the data active = activation above about 12%;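 note: 0% = vehicle wells and 100% = saturating stimulus response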
TAAR1 ag counter = TAAR1 activation by candidate antagonists – cell-based, fluorescence, counter-screen for TAAR1 antagonist project; hTAAR1 cell line, agonist mode; shares compounds with TAAR1 antag; 2,400 tested, 2% active; activation, % at 3 µM; AID 651955, 2012; in the data active = activation above about 37%;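 note: CHO cells stably expressing TAAR1 with calcium dye readout; 0% = DMSO vehicle and 100% = full agonist response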
An asterisk follows results filed as active; · = no result given.

SMILES | CHO parental Ca | TAAR1 antag | TAAR1 ag | GPR7 antag | OX1R antag-1 | OX1R antag-2 | nonsel antag count | TAAR1 ant conf | Ga16 nonsel ag | TAAR1 ag counter
CCN(CC(=O)NCc1ccc(Cl)cc1)S(=O)(=O)c1ccc(NC(C)=O)cc1 | -14.6 | 77.7* | 19.1 | 8.5 | 2.6 | -12.5 | 20.9 | 46.6 | 9.1 | 11.1
O=c1[nH]c(CSc2nnc(-c3cccnc3)n2C2CCCCC2)nc2ccccc12 | -3.2 | 65.0* | 22.9 | -7.8 | 5.8 | -6.2 | 27.6* | 55.9* | 10.8 | 14.3
CCOC(=O)[C@]12CCC=C1N(Cc1ccc(Cl)cc1Cl)C(=O)[C@H](CC(=O)N1CCC(c3ccccc3)CC1)C2 | · | -28.9 | -0.1 | · | · | · | · | · | · | ·
COC(=O)c1ccccc1S(=O)(=O)NC(=O)[C@H]1O[C@@H](n2ccc(=O)[nH]c2=O)[C@H](O)[C@@H]1O | · | -3.2 | 0.5 | · | · | · | · | · | · | ·
COc1ccc2sc(-c3ccc(N(C)C)cc3)c(C#Cc3cncn3C)c2c1 | -28.3 | 10.8 | 6.3 | · | 7.6 | -17.3 | · | · | · | ·
CCO[C@@H]1OC(C(=O)NCc2nc3ccccc3[nH]2)=C[C@H](c2csc3ccccc23)[C@H]1CCCO | -36.1 | 53.4* | 19.3 | -11.1 | 24.7 | -21.2 | 30.4* | 35.0 | 5.0 | 4.6
CCC(C)Nc1nc(-c2cccc(OC)c2O)nc2ccccc12 (stereo not drawn) | -9.7 | 57.2* | 18.1 | -21.7 | 13.3 | -13.9 | 21.0 | 35.8 | 11.1 | 25.1
COc1ccc(Nc2ncc(C(=O)N3CCN(Cc4ccccc4)CC3)c3ccccc23)cc1 | -9.1 | 67.4* | 18.2 | -0.8 | 5.0 | -24.6 | 33.4* | 51.5* | 14.1* | 13.2
Cc1csc(NC(=O)CSc2nncn2C)n1 | 4.3 | -0.9 | 2.7 | -4.1 | 23.0 | -16.0 | · | · | · | ·
CN1CCCCC(NC(=O)C2CCCCC2)C1=O (stereo not drawn) | · | -25.6 | 2.0 | · | · | · | · | · | · | ·
CC(=O)Nc1cccc(NC(=O)c2cc(-c3cccnc3)nc3ccc(Cl)cc23)c1 | 8.9 | 86.0* | 14.4 | 3.1 | 38.0 | -11.3 | 30.8* | 55.2* | 10.3 | 9.6
COc1ccc(CCn2c(C)cc3c(c2=O)C(c2ccc4c(c2)OCO4)C(C#N)=C(N)O3)cc1OC (stereo not drawn) | -8.0 | 52.8* | 2.5 | -0.8 | 14.9 | -22.2 | 28.6* | 36.6 | 4.3 | 3.9
O=C(CC[C@H]1O[C@@H](n2cnc3c(NC(=O)c4ccccc4)ncnc32)[C@H](O)[C@@H]1O)NCc1ccco1 | · | -13.1 | 0.3 | · | · | · | · | · | · | ·
CC(=O)Nc1nc(-c2ccc([N+](=O)[O-])cc2)cs1 | 1.7 | -12.1 | 4.8 | -4.5 | 23.3 | 0.2 | · | · | · | ·
COc1ccc(CCNC(=O)C(=O)NCC2CCCN2S(=O)(=O)c2cc(C)ccc2C)cc1 (stereo not drawn) | -24.6 | 72.8* | 16.7 | · | 11.7 | -30.2 | 27.9* | 53.3* | 11.1 | 12.8
CC(=O)N1CCN(CC(=O)Nc2cc([N+](=O)[O-])ccc2Cl)CC1 | -10.5 | -3.7 | 0.0 | -6.8 | 58.0 | -0.2 | · | · | · | ·
COC(=O)c1cc2c(c3c4cc(F)ccc4n(C(=O)c4ccccc4)c13)C(=O)N(Cc1ccco1)C2 | · | 68.1* | 14.7 | · | · | · | 26.0* | 43.9 | 10.0 | 8.4
